Experimental findings from ChEMBL document CHEMBL5625169, “Development of novel PEX5-PEX14 protein-protein interaction (PPI) inhibitors based on an oxopiperazine template” (Eur J Med Chem, 2023) are described below.

The term EC50 denotes the concentration at which the effect is half-maximal. What is called Ki is the dissociation constant of the complex between target and ligand, obtained from inhibition or displacement. What is called Kd is the constant that tells how readily two partners part at equilibrium.

Where only a bound is given, the exact number is not on record here.

Data set [1] relates to HepG2. Nature of the data set: Cytotoxicity against human HepG2 cells assessed as reduction in cell viability incubated for 66 hrs by resazurin staining based analysis. The class given is functional. Conditions: HepG2, 66 h. The procedure, abridged:
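HepG2 cells seeded at 5000 per well and grown overnight at 37 °C, 5% CO2. Compounds tested in triplicate at 100 to 3.125 µM (twofold dilutions); hygromycin B as cytotoxic control. After 66 h, resazurin added and plates incubated a further 6 h. Fluorescence background-subtracted and normalised to untreated cells; EC50 from sigmoidal dose-response fit.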
A general note: Alamar Blue is a resazurin reagent that responds to reducing activity.

Data set [2] has as its system Trypanosoma brucei. In words: Antitrypanosomal activity against blood stream form of Trypanosoma brucei Lister 427 MITat 1.2 assessed as parasite growth inhibition incubated for 66 hrs by resazurin dye based assay. It is filed as functional, organism-based. Conditions: Lister 427 MITat 1.2, 66 h. In short, it runs like this:
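Bloodstream-form Lister 427 (MITat 1.2) parasites maintained in HMI-11 with 10% FBS at 37 °C, 5% CO2. Twofold serial dilutions, 10 per row, in quadruplicate. Final 2×10^3 parasites/mL, 66 h, then resazurin added and incubated to 72 h. Fluorescence read at ex 530/em 585 nm, background subtracted, untreated wells taken as 100% survival. EC50 from sigmoidal dose-response fit.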

A short description of data set [3]: Inhibition of Trypanosoma brucei biotinylated PEX5 /N-terminal His-tagged PEX14 (19 to 84 residues) protein-protein interaction expressed in Escherichia coli BL21 assessed as inhibition constant by AlphaScreen assay. In short, it runs like this: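 TbPEX14 N-terminal domain (aa 19–84) expressed from pETM-11 in E. coli BL21, Ni-NTA then gel filtration in PBS. AlphaScreen competition with serial inhibitor dilution, other components held constant, quadruplicate. Ki = EC50/(1+[LT]/KdL*T), apparent Kd measured for each condition.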

The nature of data set [4]: Selectivity index, ratio of EC50 for cytotoxicity against human HepG2 cells assessed as reduction in cell viability to EC50 for antitrypanosomal activity against blood stream form of Trypanosoma brucei Lister 427 MITat 1.2 assessed as parasite growth inhibition. It is filed as toxicity, cell-based. The settings on record: read-out: Ratio EC50. In short, it runs like this: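 Ratio of HepG2 EC50 (µM) to T. b. brucei EC50. Parasites: bloodstream form, 2×10^3/mL, 66 h plus resazurin to 72 h, quadruplicate.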

In data set [5] the target is CREB-binding protein/Histone acetyltransferase p300 (Homo sapiens, UniProt Q09472+Q92793). In words: Binding affinity to p300-CBP (unknown origin) protein protein interaction assessed as dissociation constant by tryptophan fluorescence assay.
Data set [6] concerns the target Tumour suppressor p53/oncoprotein Mdm2 (Homo sapiens, UniProt P04637+Q00987). Nature of the data set: Binding affinity to MDM2-p53 (unknown origin) protein protein interaction assessed as dissociation constant by fluorescence polarization assay.

Tumour suppressor p53/oncoprotein Mdm2, sequence (P04637 whole entry): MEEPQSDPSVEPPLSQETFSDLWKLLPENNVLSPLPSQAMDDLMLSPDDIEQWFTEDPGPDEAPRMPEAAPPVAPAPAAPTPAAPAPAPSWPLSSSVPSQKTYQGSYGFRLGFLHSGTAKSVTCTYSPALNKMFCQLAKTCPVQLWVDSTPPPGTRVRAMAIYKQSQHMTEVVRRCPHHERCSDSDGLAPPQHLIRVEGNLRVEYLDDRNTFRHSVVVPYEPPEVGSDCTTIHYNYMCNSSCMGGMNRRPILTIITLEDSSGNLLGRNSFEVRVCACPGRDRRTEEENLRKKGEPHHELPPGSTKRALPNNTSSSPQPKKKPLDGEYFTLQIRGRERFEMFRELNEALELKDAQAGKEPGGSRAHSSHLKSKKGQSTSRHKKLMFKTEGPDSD
Tumour suppressor p53/oncoprotein Mdm2, sequence (Q00987 whole entry): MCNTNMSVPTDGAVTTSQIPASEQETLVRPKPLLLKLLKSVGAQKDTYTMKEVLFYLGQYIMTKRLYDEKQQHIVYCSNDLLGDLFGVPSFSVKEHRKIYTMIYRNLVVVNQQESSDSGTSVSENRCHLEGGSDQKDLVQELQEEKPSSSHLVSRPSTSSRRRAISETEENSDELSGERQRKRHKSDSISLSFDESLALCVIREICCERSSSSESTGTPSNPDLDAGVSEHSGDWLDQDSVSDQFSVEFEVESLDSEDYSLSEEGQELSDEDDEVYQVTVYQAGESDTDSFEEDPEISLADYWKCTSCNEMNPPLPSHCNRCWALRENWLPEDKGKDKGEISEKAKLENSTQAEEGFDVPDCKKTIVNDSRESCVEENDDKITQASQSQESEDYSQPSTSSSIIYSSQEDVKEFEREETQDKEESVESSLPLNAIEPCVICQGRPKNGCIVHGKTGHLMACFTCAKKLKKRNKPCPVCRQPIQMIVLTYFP

Consider `O=C1CN(CCc2c[nH]c3ccccc23)C[C@H](Cc2c[nH]c3ccccc23)N1`, for which the EC50 in data set [1] came out at 12 µM; in data set [2] it was 7 µM. Besides, the Ki in data set [3] was found to be 41 µM. Besides, the selectivity ratio in data set [4] turned out to be 1.7.

Take `COC(=O)[C@H](Cc1c[nH]c2ccccc12)N1CC(=O)N[C@H](C(=O)NCc2cccc3ccccc23)C1`: the EC50 in data set [1] turned out to be 33 µM; in data set [2], 10 µM. Further, the Ki in data set [3] was 77 µM. In data set [4], the selectivity ratio was 3.2.

On to `COC(=O)[C@H](Cc1c[nH]c2ccccc12)N1C[C@H](Cc2c[nH]c3ccccc23)NC(=O)C1=O`, for which the figures for the EC50 in data set [1] and in data set [2] were over 100 µM and 29 µM, respectively. For the same compound, in data set [3], the Ki is 75 µM. Also, the selectivity ratio in data set [4] was over 3.4.

`COC(=O)[C@H](Cc1c[nH]c2ccccc12)N1CC(=O)N[C@@H](Cc2c[nH]c3ccccc23)C1`: the values for the EC50 in data set [1] and in data set [2] were 17 µM and 5 µM, respectively. Further, the Ki in data set [3] turned out to be 27 µM. For the same compound, the selectivity ratio in data set [4] came out at 3.6.

As to `COC(=O)[C@H](Cc1c[nH]c2ccccc12)N1CCN(C(C)=O)[C@@H](Cc2c[nH]c3ccccc23)C1=O`, the EC50 in data set [1] and in data set [2] was over 100 µM in each case. For the same compound, in data set [3], the Ki is 542 µM.

For the compound `COC(=O)[C@H](Cc1c[nH]c2ccccc12)N1CCN[C@@H](Cc2c[nH]c3ccccc23)C1=O`, the values for the EC50 in data set [1] and in data set [2] were over 100 µM and 30 µM, respectively. Besides, the Ki in data set [3] was 133 µM. The selectivity ratio in data set [4] is over 3.4.

In the case of `COC(=O)[C@H](Cc1c[nH]c2ccccc12)N1CC(=O)N[C@H](C(=O)NCc2ccccc2)C1`, the EC50 in data set [1] and in data set [2] was over 100 µM in each case. In addition, the Ki in data set [3] stood at 494 µM.

For the compound `COC(=O)[C@H](Cc1ccccc1)N1CC(=O)N[C@@H](Cc2c[nH]c3ccccc23)C1=O`, the figures for the EC50 in data set [1] and in data set [2] were 24 µM and 29 µM, respectively. The Ki in data set [3] is over 1000 µM. Besides, in data set [4], the selectivity ratio was under 1.

On to `O=C1CN(C(=O)Cc2c[nH]c3ccccc23)C[C@H](Cc2c[nH]c3ccccc23)N1`, for which the EC50 in data set [1] and in data set [2] was over 100 µM each time. Further, the Ki in data set [3] came to 195 µM.

For `CC(C)C[C@@H]1NCCN([C@@H](CC(C)C)C(=O)N2CCN([C@@H](CCC(N)=O)C(N)=O)C(=O)[C@@H]2C)C1=O`, the Kd in data set [5] amounted to 0.53 µM.

On to `O=C1CN([C@H](CO)Cc2c[nH]c3ccccc23)C[C@H](Cc2c[nH]c3ccccc23)N1`, for which the results for the EC50 in data set [1] and in data set [2] were 24 µM and 14 µM, respectively. The Ki in data set [3] came to 48 µM. Also, the selectivity ratio in data set [4] was 1.7.

`CC(=O)OC[C@H](Cc1c[nH]c2ccccc12)N1CC(=O)N[C@@H](Cc2c[nH]c3ccccc23)C1`: the results for the EC50 in data set [1] and in data set [2] were 29 µM and 13 µM, respectively. Moreover, the Ki in data set [3] is 58 µM. For the same compound, the selectivity ratio in data set [4] turned out to be 1.8.

`NC(=O)[C@H](Cc1ccccc1)N1CC(=O)N[C@@H](Cc2c[nH]c3ccccc23)C1=O`: the EC50 in data set [1] and in data set [2] was over 100 µM throughout. The Ki in data set [3] is over 1000 µM.

As to `COC(=O)[C@H](Cc1ccccc1)N1CCN[C@@H](Cc2c[nH]c3ccccc23)C1=O`, the EC50 in data set [1] was over 100 µM; in data set [2], 43 µM. Further, the Ki in data set [3] was 265 µM. The selectivity ratio in data set [4] is over 2.3.

Turning to `CC(C)C[C@@H](C(N)=O)N1CCN(C(=O)[C@H](Cc2c[nH]c3ccccc23)N2CCN[C@@H](Cc3ccccc3)C2=O)[C@@H](Cc2ccccc2)C1=O`, in data set [6], the Kd is 2.9 µM.

On to `COC(=O)[C@H](Cc1ccccc1)N1CC(=O)N[C@@H](Cc2c[nH]c3ccccc23)C1`, for which the EC50 in data set [1] worked out at 56 µM; in data set [2], 13 µM. Moreover, in data set [3], the Ki came out at 73 µM. In data set [4], the selectivity ratio is 4.3.

With `NC(=O)[C@H](Cc1c[nH]c2ccccc12)N1CCN[C@@H](Cc2c[nH]c3ccccc23)C1=O`, the EC50 in data set [1] and in data set [2] was over 100 µM each time. The Ki in data set [3] worked out at 288 µM.

Consider `COC(=O)[C@H](Cc1c[nH]c2ccccc12)N1CCCN[C@@H](Cc2c[nH]c3ccccc23)C1=O`, for which the EC50 in data set [1] was found to be 21 µM; in data set [2] it was 5 µM. The Ki in data set [3] was determined as 53 µM. In data set [4], the selectivity ratio came to 4.2.
